Measured values published in ChEMBL document CHEMBL2203158, “Fluorescent derivatives of AC-42 to probe bitopic orthosteric/allosteric binding mechanisms on muscarinic M1 receptors” (J Med Chem, 2012).
Activity calls are given as the source filed them. No cut-off for these calls is given here.

Legend:
[1] = target: T1, Muscarinic acetylcholine receptor M1 (Homo sapiens, UniProt P11229); type: cell-based, HEK293
T1 sequence (P11229 whole entry): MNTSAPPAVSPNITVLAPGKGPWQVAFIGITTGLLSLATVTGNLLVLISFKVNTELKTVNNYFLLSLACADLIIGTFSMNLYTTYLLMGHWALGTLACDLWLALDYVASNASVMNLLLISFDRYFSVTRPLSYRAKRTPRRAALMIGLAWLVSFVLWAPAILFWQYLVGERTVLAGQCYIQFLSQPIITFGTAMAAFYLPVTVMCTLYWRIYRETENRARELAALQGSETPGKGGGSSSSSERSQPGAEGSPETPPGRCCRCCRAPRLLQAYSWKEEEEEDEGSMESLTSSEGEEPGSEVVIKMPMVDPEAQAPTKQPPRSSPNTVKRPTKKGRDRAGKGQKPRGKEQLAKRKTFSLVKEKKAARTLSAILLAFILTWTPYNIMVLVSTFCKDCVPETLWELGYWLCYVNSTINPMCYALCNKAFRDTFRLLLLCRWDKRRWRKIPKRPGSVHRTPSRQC

[2] = target: T1, Muscarinic acetylcholine receptor M1; experiment: Displacement of [3H]NMS from EGFP-fused human M1 receptor N-terminal truncated at 17 residues expressed in HEK293 cells after 22 hrs by liquid scintillation counting; type: cell-based
[3] = target: T2, Muscarinic acetylcholine receptor M1 (Homo sapiens) (UniProt P11229); experiment: (§1) Antagonist activity at EGFP-fused human M1 receptor N-terminal truncated at 17 residues expressed in HEK293 cells assessed as inhibition of carbachol induced calcium response by fluorescence assay; type: functional, cell-based
T2 sequence (whole entry): T1 sequence (P11229 whole entry)

[4] = target: T1, Muscarinic acetylcholine receptor M1; experiment: as §1; type: functional, cell-based
[5] = target: Muscarinic acetylcholine receptor M3 (Homo sapiens) (UniProt P20309); experiment: Antagonist activity at human M3 receptor in HEK293 cells assessed as inhibition of 20 uM carbachol induced calcium response at 10 uM by fluorescence assay; type: functional, cell-based
Chain of Muscarinic acetylcholine receptor M3 (Homo sapiens) (P20309 whole entry, looked up): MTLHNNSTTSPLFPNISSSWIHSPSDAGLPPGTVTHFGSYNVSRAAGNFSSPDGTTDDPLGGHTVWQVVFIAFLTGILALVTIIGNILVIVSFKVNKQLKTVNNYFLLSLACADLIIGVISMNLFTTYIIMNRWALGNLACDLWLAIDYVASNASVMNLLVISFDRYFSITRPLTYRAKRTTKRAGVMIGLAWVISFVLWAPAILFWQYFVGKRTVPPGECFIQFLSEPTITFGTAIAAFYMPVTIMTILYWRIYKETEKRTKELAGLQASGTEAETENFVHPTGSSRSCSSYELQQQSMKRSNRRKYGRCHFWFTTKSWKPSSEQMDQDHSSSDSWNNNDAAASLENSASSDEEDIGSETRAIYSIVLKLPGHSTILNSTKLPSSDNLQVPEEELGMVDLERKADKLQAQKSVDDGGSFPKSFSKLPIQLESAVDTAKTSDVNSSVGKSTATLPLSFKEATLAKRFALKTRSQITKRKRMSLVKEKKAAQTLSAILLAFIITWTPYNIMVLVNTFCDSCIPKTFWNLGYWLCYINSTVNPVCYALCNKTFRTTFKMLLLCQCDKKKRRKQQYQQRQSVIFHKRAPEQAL
In short: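 Nontransfected HEK cells (endogenous M3) loaded with 5 μM Indo-1 AM, 45 min, 37 °C, trypsin/EDTA harvested, suspended at 10⁶ cells/mL in Hepes buffer with 1 mg/mL BSA. Calcium read at 37 °C as 400 nm emission (338 nm excitation), peak normalized to 20 μM digitonin maximum.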

[6] = target: T1, Muscarinic acetylcholine receptor M1; experiment: Partial agonist activity at EGFP-fused human M1 receptor N-terminal truncated at 11 residues expressed in HEK293 cells assessed as induction of calcium response by fluorescence assay; type: functional, cell-based
In short: (§2)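 Stably transfected HEK293 cells (hygromycin-selected) were loaded with 5 μM Indo-1 AM for 45 min at 37 °C, then suspended at 10⁶ cells/mL in Hepes buffer with BSA. […] EC50 and Emax are mean ± SD of two determinations.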

[7] = target: T1, Muscarinic acetylcholine receptor M1; experiment: Partial agonist activity at EGFP-fused human full length M1 receptor expressed in HEK293 cells assessed as induction of calcium response by fluorescence assay; type: functional, cell-based
In short: as §2

[8] = target: T1, Muscarinic acetylcholine receptor M1; experiment: Partial agonist activity at human full length M1 receptor expressed in HEK293 cells assessed as induction of calcium response by fluorescence assay; type: functional, cell-based
In short: as §2

[9] = target: T1, Muscarinic acetylcholine receptor M1; experiment: Partial agonist activity at EGFP-fused human M1 receptor N-terminal truncated at 17 residues expressed in HEK293 cells assessed as induction of calcium response by fluorescence assay; type: functional, cell-based
In short: as §2

[10] = target: T2, Muscarinic acetylcholine receptor M1 (Homo sapiens); details: HEK293, 10 uM
[11] = target: T2, Muscarinic acetylcholine receptor M1 (Homo sapiens); details: HEK293, 200 nM
[12] = target: T2, Muscarinic acetylcholine receptor M1 (Homo sapiens); details: HEK293, 10 uM; remark: listed apart in the source
[13] = target: T2, Muscarinic acetylcholine receptor M1 (Homo sapiens); experiment: Allosteric modulation of EGFP-fused human M1 receptor N-terminal truncated at 17 residues expressed in HEK293 cells after 4 hrs by FRET assay in presence of para-LRB-AC42; type: cell-based
In short: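 EGFP emission was read at 510 nm with excitation at 470 nm. Specific signal was the difference from 20 μM atropine. Kx and α came from an allosteric model fit, with three or more independent runs done in duplicate.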

[14] = target: T2, Muscarinic acetylcholine receptor M1 (Homo sapiens); experiment: Partial agonist activity at EGFP-fused human M1 receptor N-terminal truncated at 17 residues expressed in HEK293 cells assessed as inhibition of carbachol induced calcium response at 1 uM by fluorescence assay relative to control; type: functional, cell-based
[15] = target: T1, Muscarinic acetylcholine receptor M1; experiment: Binding affinity to EGFP-fused human M1 receptor N-terminal truncated at 17 residues expressed in HEK293 cells after 4 hrs by FRET assay; type: cell-based
In short: (§3)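 EGFP emission was read at 510 nm; specific binding is atropine-sensitive fluorescence extinction. Kd, maximal FRET amplitude and Ki/Kx/α come from Hill or competitive/allosteric fits, mean ± SE, n≥3.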

[16] = target: T1, Muscarinic acetylcholine receptor M1; experiment: Displacement of [3H]NMS from EGFP-fused human M1 receptor N-terminal truncated at 17 residues expressed in HEK293 cells assessed as reduction of [3H]NMS dissociation rate after 22 hrs by liquid scintillation counting; type: cell-based
[17] = target: T2, Muscarinic acetylcholine receptor M1 (Homo sapiens); experiment: Binding affinity to EGFP-fused human M1 receptor N-terminal truncated at 17 residues expressed in HEK293 cells assessed as maximal amplitude after 4 hrs by FRET assay; type: cell-based
In short: as §3

[18] = target: T2, Muscarinic acetylcholine receptor M1 (Homo sapiens); experiment: Partial agonist activity at EGFP-fused human M1 receptor N-terminal truncated at 17 residues expressed in HEK293 cells assessed as inhibition of carbachol induced calcium response at […] by fluorescence assay; type: functional, cell-based
[19] = target: T2, Muscarinic acetylcholine receptor M1 (Homo sapiens); details: HEK293

## Cc1ccccc1C(=O)CCCN1CCC(CCCCCN)CC1
[1]
  Ki: 1.29 µM
[2]
  Ki: 1.95 µM
[3]
  inhibition: Dose-dependent effect
[4]
  IC50: 3.7 µM
[5]
  inhibition: inactive

## CCCCC1CCN(CCCC(=O)c2ccccc2C)CC1
[6]
  EC50: 0.72 µM
[7]
  EC50: 0.21 µM
[8]
  EC50: 0.74 µM
[1]
  Ki: 0.891 µM
[2]
  Ki: 1.74 µM
[9]
  EC50: 0.45 µM
[10]
  inhibition: inactive
[11]
  inhibition: inactive
[12]
  inhibition: inactive

## C#C[C@]1(O)CC[C@H]2[C@@H]3CC[C@H]4Cc5nc6nc7ccccc7n6cc5C[C@]4(C)[C@H]3CC[C@@]21C
[13]
  pKx: 5.03

## CCN(CC)c1ccc2c(-c3ccc(S(=O)(=O)[O-])cc3S(=O)(=O)NCCCCCC3CCN(CCCC(=O)c4ccccc4C)CC3)c3ccc(=[N+](CC)CC)cc-3oc2c1
[14]
  Emax: 20%

## Clc1ccc2c(c1)N=C(N1CCNCC1)c1ccccc1N2 [N-DESMETHYLCLOZAPINE]
[13]
  pKx: 6.92
[2]
  Ki: 0.0603 µM

## CCN(CC)c1ccc2c(-c3ccc(S(=O)(=O)NCCCCCC4CCN(CCCC(=O)c5ccccc5C)CC4)cc3S(=O)(=O)[O-])c3ccc(=[N+](CC)CC)cc-3oc2c1
[15]
  Kd: 0.794 µM
[16]
  EC50: 25.1 µM
[2]
  Ki: 1 µM
[3]
  inhibition: Dose-dependent effect
[4]
  IC50: 0.3 µM
[17]
  Activity: 26.5%
[5]
  inhibition: inactive

## CCN(CC)c1ccc2c(-c3ccc(S(=O)(=O)O)cc3S(=O)(=O)[O-])c3ccc(=[N+](CC)CC)cc-3oc2c1
[2]
  Ki: > 1000 µM
[18]
  Activity: inactive

## COc1cc2c(cc1OC)[C@@]13CCN4CC5=CCO[C@H]6CC(=O)N2[C@H]1[C@H]6[C@H]5C[C@H]43 [BRUCINE]
[1]
  Ki: 44.7 µM
[19]
  pKx: 4.59
